The structures appear in SMILES notation. Where only a bound is given, the exact number is not on record here.

For assay [1], the target named is 5-hydroxytryptamine receptor 2A (Homo sapiens, UniProt P28223). Briefly: Binding affinity towards human 5-hydroxytryptamine 2A receptor expressed in HEK 293 cells using [3H]ketanserin as radioligand. Format: cell-based, HEK293. In outline: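 Radioligand binding on human cloned receptors stably expressed in HEK 293 cells; 5-HT2A labelled with [3H]ketanserin, 5-HT2B with [3H]-5-HT. Values are means of at least two determinations, each within 0.2 log unit of the mean.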
5-hydroxytryptamine receptor 2A, sequence (P28223 whole entry): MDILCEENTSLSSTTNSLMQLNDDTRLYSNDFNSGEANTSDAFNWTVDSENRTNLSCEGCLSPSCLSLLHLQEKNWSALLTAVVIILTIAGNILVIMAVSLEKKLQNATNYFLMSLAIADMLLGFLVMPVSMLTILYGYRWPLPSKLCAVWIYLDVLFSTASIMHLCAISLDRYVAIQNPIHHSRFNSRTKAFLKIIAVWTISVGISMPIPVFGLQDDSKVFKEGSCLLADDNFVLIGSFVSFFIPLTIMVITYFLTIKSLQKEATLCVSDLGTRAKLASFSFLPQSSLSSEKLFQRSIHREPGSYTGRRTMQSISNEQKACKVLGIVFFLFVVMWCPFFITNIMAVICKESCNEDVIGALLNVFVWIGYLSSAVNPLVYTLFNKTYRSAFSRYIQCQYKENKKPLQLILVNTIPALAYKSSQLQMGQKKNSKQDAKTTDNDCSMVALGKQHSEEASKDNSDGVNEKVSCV

In assay [2] the target is T1, 5-hydroxytryptamine receptor 2C (Homo sapiens, UniProt P28335).
T1 sequence (P28335 whole entry): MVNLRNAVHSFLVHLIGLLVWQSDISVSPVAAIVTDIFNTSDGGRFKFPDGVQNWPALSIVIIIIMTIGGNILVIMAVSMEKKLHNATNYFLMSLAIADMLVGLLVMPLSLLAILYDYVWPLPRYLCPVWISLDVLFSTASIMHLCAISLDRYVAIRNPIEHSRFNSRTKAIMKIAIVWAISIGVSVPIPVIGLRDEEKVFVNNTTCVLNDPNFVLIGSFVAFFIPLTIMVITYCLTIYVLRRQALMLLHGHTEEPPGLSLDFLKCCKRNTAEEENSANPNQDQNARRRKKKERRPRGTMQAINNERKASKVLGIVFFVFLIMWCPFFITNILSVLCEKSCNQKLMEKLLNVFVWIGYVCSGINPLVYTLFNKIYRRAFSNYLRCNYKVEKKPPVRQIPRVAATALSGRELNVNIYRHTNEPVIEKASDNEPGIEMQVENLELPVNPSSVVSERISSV
The assay is described as follows: Binding affinity towards cloned human 5-hydroxytryptamine 2C receptor expressed in HEK 293 cells using [3H]mesulergine as radioligand. It counts as cell-based, HEK293.

Turning to `O=C(Nc1cccnc1)N1CCc2ccc(C(F)(F)F)cc21`, the inhibition constant (Ki) (as a rule, a measure of affinity in units of concentration, obtained from inhibition or displacement) in assay [1] is 501 nM; in assay [2] it was 50.1 nM. With `O=C(Nc1cccnc1)N1CCc2cc(OCC3CC3)c(C(F)(F)F)cc21`, the inhibition constant Ki is 3980 nM in assay [1] and 20 nM in assay [2]. The like results for `CSc1cc2c(cc1Br)CCN2C(=O)Nc1cccnc1` were, in that order, 2510 nM and 50.1 nM. For `O=C(Nc1cccnc1)N1CCc2cc(Br)cc([N+](=O)[O-])c21`, the inhibitory constant (Ki) was 3980 nM in assay [1] and 316 nM in assay [2]. The like results for `Cc1cc2c(cc1I)N(C(=O)Nc1cccnc1)CC2` were, in that order, 63.1 nM and 3.16 nM. With `O=C(Nc1cccnc1)N1CCc2cc(Cl)c(C(F)(F)F)cc21`, the inhibition constant (Ki) in assay [1] is 158 nM; in assay [2] it was 6.31 nM. The like results for `O=C(Nc1cccnc1)N1CCc2cc(-c3ccccc3)ccc21` were, in that order, 5010 nM and 126 nM. The matching figures for `CCCc1cc2c(cc1Cl)N(C(=O)Nc1cccnc1)CC2`: 1260 nM and 20 nM. Consider `O=C(Nc1cccnc1)N1CCc2cc(Cl)c(Cl)cc21`, for which the results for the inhibition constant (Ki) in assay [1] and in assay [2] were 251 nM and 7.94 nM, respectively.

On to `CSc1ccc2c(c1)CCN2C(=O)Nc1cccnc1`, for which the Ki in assay [1] is 3980 nM; in assay [2] it was 39.8 nM. The like results for `O=C(Nc1cccnc1)N1CCc2c(Cl)cccc21` were, in that order, 3980 nM and 501 nM. With `O=C(Nc1cccnc1)N1CCc2cc(-c3ccccc3)c(Cl)cc21`, the Ki in assay [1] is 3980 nM; in assay [2] it was 126 nM. The matching figures for `CC(C)c1ccc2c(c1)CCN2C(=O)Nc1cccnc1`: 2000 nM and 79.4 nM. The matching figures for `CN(C)c1ccc2c(c1)CCN2C(=O)Nc1cccnc1`: over 6310 nM and 316 nM.

As to `Cc1ccc2c(c1)CCN2C(=O)Nc1cccnc1`, the inhibition constant (Ki) in assay [1] is 5010 nM; in assay [2] it was 158 nM. The matching figures for `CSc1c(Cl)cc2c(c1Cl)CCN2C(=O)Nc1cccnc1`: 63.1 nM and 2.51 nM. As to `COc1cc2c(cc1C(F)(F)C(F)(F)F)N(C(=O)Nc1cccnc1)CC2`, the Ki in assay [1] is 3980 nM; in assay [2], 12.6 nM. As to `O=C(Nc1cccnc1)N1CCc2cc([N+](=O)[O-])ccc21`, the figures for the Ki in assay [1] and in assay [2] were over 6310 nM and 316 nM, respectively. The matching figures for `Cc1ccc2c(c1I)CCN2C(=O)Nc1cccnc1`: 2510 nM and 25.1 nM. In the case of `O=C(Nc1cccnc1)N1CCc2ccccc21`, in assay [2], the Ki is 1260 nM.

Regarding `Cc1ccc2c(c1Br)CCN2C(=O)Nc1cccnc1`, the Ki in assay [1] was 126 nM; in assay [2], 7.94 nM.

In the case of `Cc1c(Cl)cc2c(c1Cl)CCN2C(=O)Nc1cccnc1`, the figures for the Ki in assay [1] and in assay [2] were 31.6 nM and 3.98 nM, respectively.

As to `CSc1cc2c(cc1C#N)N(C(=O)Nc1cccnc1)CC2`, the Ki is 2510 nM in assay [1] and 15.8 nM in assay [2]. The matching figures for `O=C(Nc1cccnc1)N1CCc2cc(C(F)(F)F)ccc21`: 1260 nM and 31.6 nM. Take `CSc1ccc2c(c1Cl)CCN2C(=O)Nc1cccnc1`: the inhibition constant Ki in assay [1] is 5010 nM; in assay [2] it was 63.1 nM. The like results for `CC(=O)c1cc2c(cc1C(F)(F)F)N(C(=O)Nc1cccnc1)CC2` were, in that order, 3160 nM and 50.1 nM. As to `CCc1cc2c(cc1Cl)N(C(=O)Nc1cccnc1)CC2`, the inhibition constant (Ki) in assay [1] is 398 nM; in assay [2], 5.01 nM. Regarding `Cc1cc2c(cc1Br)N(C(=O)Nc1cccnc1)CC2`, the Ki is 63.1 nM in assay [1] and 3.98 nM in assay [2]. The matching figures for `O=C(Nc1cccnc1)N1CCc2cc(I)c(Cl)cc21`: 100 nM and 3.16 nM. With `Cc1cc2c(cc1Cl)CCN2C(=O)Nc1cccnc1`, the Ki was 398 nM in assay [1] and 10 nM in assay [2]. The like results for `CC(C)c1cc2c(cc1C(F)(F)F)N(C(=O)Nc1cccnc1)CC2` were, in that order, over 6310 nM and 25.1 nM. For the molecule `CC(C)(C)c1ccc2c(c1Cl)CCN2C(=O)Nc1cccnc1`, the figures for the inhibition constant (Ki) in assay [1] and in assay [2] were 631 nM and 39.8 nM, respectively.

For the origin of these results see ChEMBL document CHEMBL1131637, “Novel and selective 5-HT2C/2B receptor antagonists as potential anxiolytic agents: synthesis, quantitative structure-activity relationships, and molecular modeling of substituted 1-(3-pyridylcarbamoyl)indolines” (J Med Chem, 1998).
